# Screening data (PubChem BioAssay)
# The list is not random: actives were taken first. Their share in the collection is about 1.8%.
# NSD2 inh: blocks human histone methyltransferase NSD2; NSD2 peptide methylation, AlphaScreen, 120 min; inhibition, % at 12.5 µM; 0.54% of 310,000 active; AID 743445; in the data active means inhibition above about 50%
# UHRF1 MBD2 ctr: UHRF1 methyl-DNA binding inhibition | inhibition, % at 4.4 µM | UHRF1 binding to methylated oligo, TR-FRET | Q96T88 | 0.75% of 370,000 active | AID 687016; in the data active means inhibition above about 21%;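 further: UHRF1 SRA domain binding a hemimethylated CpG hairpin DNA probe; 0% = median of test compound wells and 100% = reference inhibitor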
# MBD2 DNA inh: blocks human MBD2 binding to methylated DNA. 0.31% of 370,000 active. inhibition, % at 4.4 µM. Q9UBB5. TR-FRET, MBD2 binding to methylated oligonucleotide. AID 686964; in the data active means inhibition above about 13%
# CASP6 VEID inh: caspase-6 (human) enzyme inhibition; P55212; purified caspase-6, Z-VEID-R110 cleavage fluorescence; inhibition, % at 12.5 µM; 0.53% of 350,000 active;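 active means mean inhibition across replicates at least about 35%, with every replicate also reaching that limit, limit read from the data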;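 further: 0% = median of neutral control wells and 100% = no fluorescence left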
# LEDGF integ inh: blocks HIV-1 LEDGF/p75-dependent DNA integration. TR-FRET IN-LEDGF/p75 DNA integration, Eu/Cy5. 0.64% of 370,000 active. inhibition, % at 3.7 µM;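 active means inhibition above the screen-wide mean plus 3 SD, cut at about 13% in these data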;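 further: signal is the Cy5 over europium emission ratio at 671 and 618 nm; 0% = plate median of compound wells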
# TDP2 inh: blocks human TDP2 phosphodiesterase activity; inhibition, % at 12.8 µM; recombinant TDP2, T5PNP hydrolysis, p-nitrophenol absorbance 415 nm; AID 720702; 0.34% of 370,000 active;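 active means inhibition above the mean of all tested compounds plus 3 SD, set per campaign, cut at about 25% in these data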;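 further: 0% = DMSO with enzyme and 100% = buffer with substrate but no TDP2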
#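 System – recombinant human TDP2 · Quantity – TDP2 enzyme at 120 nM final · Doses – single concentration, 12.8 µM nominal, with 1% DMSO · Incubation – 2 h at 37 °C · Measured by – epi absorbance of p-nitrophenol freed from T5PNP by hydrolysis · Read-out – % inhibition relative to enzyme-containing and enzyme-free wells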
# * = called active by the depositor; x = no result shown.
SMILES,NSD2 inh,UHRF1 MBD2 ctr,MBD2 DNA inh,CASP6 VEID inh,LEDGF integ inh,TDP2 inh
COc1ccc(-c2cnc3c(c2)C(=O)N([C@H](C)CO)C[C@@H](C)[C@@H](CN(C)C)O3)cc1,x,x,x,-2,x,x
CSc1ccc(/C=N/Nc2cccc(C(=O)O)c2)cc1,99*,x,x,x,x,x
CCOc1ccccc1NC(=O)CSc1n[nH]c(N)n1,-3,1,-3,57*,1,2
COc1cccc(C#Cc2ccc3c(c2)O[C@H](CN(C)S(=O)(=O)c2ccccc2F)[C@@H](C)CN([C@@H](C)CO)S3(=O)=O)c1,x,x,x,3,x,x
O=C(C[C@H]1CC[C@@H]2[C@H](COC[C@@H](O)CN2S(=O)(=O)c2ccc(Cl)cc2)O1)NCc1ccc(Cl)c(Cl)c1,x,x,x,1,x,x
CO[C@H]1CN(C)C(=O)c2cc(NC(C)=O)ccc2OC[C@H](C)N(S(=O)(=O)c2cn(C)cn2)C[C@H]1C,x,x,x,36*,x,x
Cc1noc(C)c1S(=O)(=O)N(C)C[C@@H]1Oc2ccc(NC(=O)CCCCCC(=O)Nc3ccccc3N)cc2CC(=O)N([C@@H](C)CO)C[C@H]1C,x,x,x,1,x,x
COc1ccc(C2NC(c3ccc(OC)cc3OC)C(C)C(=O)C2C)c(OC)c1 (stereo not drawn),7,2,0,55*,5,5
COc1cc(C(C)=O)ccc1OCc1cn(CC(=O)c2ccc(O)cc2)nn1,x,21*,7,12,8,-1
COc1cc2nc(N3CCN(c4cc(C)ccc4C)CC3)nc(N)c2cc1OC,-2,2,1,-1,0,-2
O=C(N[C@@H]1CC[C@H](CCNC(=O)C2CCOCC2)O[C@H]1CO)c1ccccn1,x,x,x,2,x,x
COc1cccc(NC(=O)CN(C)C(=O)CSCC(=O)Nc2ccc(C)cc2)c1,-2,29*,2,1,0,0
C[C@H](CO)N1C[C@H](C)[C@@H](CN(C)Cc2ccc(C(F)(F)F)cc2)Oc2ccc(NS(=O)(=O)c3cn(C)cn3)cc2CC1=O,x,x,x,1,x,x
O=C(NCCCN1CCCC1)c1ccc2c(c1)N(Cc1cccc(Cl)c1)C(=O)c1ccccc1S2(=O)=O,11,0,0,65*,0,5
CCc1nc2ccc(C(=O)N3CCc4ccccc4C3)cc2nc1CC,-1,x,x,x,x,x
O=C(Cn1c2ccc(F)cc2c2nc3n(c(=O)c21)CCS3)NC1CCCC1,0,7,7,52*,-5,-9
COc1cccc(NC(=O)c2cccnn2)c1,-1,-1,-4,0,-1,7
Cc1ccc(S(=O)(=O)Nc2ccc3c(c2)C(=O)N([C@@H](C)CO)C[C@@H](C)[C@@H](CN(C)CC2CCCCC2)OCCCC[C@@H](C)O3)cc1,x,x,x,3,x,x
CCc1nc2c(c(=O)c3ccccc3n2C)c(=O)n1C1CCCCCC1,8,59*,1,x,-2,-6
CC1=C(C(=O)N2CCOCC2)C(c2ccc(O)cc2)NC(=S)N1 (stereo not drawn),-3,1,-4,x,-1,-20
O=C(O)c1cccc(N2C(=O)C3CC=C(Cl)CC3C2=O)c1 (stereo not drawn),x,1,-5,67*,-1,2
Cc1ccc(SC2=C(N(C)C)C(=O)c3ccccc3C2=O)cc1,93*,-5,-13,8,-6,2
CC(/C=C/c1ccc(C)o1)=C\C(=O)O,x,0,-2,x,5,0
CC(=O)c1cccc(NC(=O)N2CCCC2C(=O)Nc2cccc(C)c2)c1 (stereo not drawn),0,21*,9,x,1,3
COc1ccc(C(=O)O)cc1S(=O)(=O)Nc1cc(S(=O)(=O)Nc2ccc(C)c(Cl)c2)ccc1Cl,2,x,x,x,x,x
SMILES,NSD2 inh,UHRF1 MBD2 ctr,MBD2 DNA inh,CASP6 VEID inh,LEDGF integ inh,TDP2 inh
CCCc1nc2ccc(C)cn2c1Cc1ccccc1C(F)(F)F,x,24*,10,-2,0,5
CCc1ccc(NC(=O)c2cccc(NC3=NC4CS(=O)(=O)CC4S3)c2)cc1 (stereo not drawn),x,27*,-1,0,0,0
O=C(COC(=O)C1CCN(S(=O)(=O)c2ccccc2)CC1)NC(=O)c1ccc(OC(F)F)cc1,-1,26*,3,-1,8,5
Cc1ccc(S(=O)(=O)N(CC(=O)Nc2ccccc2C(=O)O)c2cccc(Cl)c2C)cc1,9,3,-1,47*,1,-6
COc1cccc(NC(=O)N(C)C[C@@H]2Oc3cc(-c4ccccc4F)ccc3S(=O)(=O)N([C@H](C)CO)C[C@@H]2C)c1,x,x,x,4,x,x
COCC(=O)Nc1ccc2c(c1)OC[C@H](C)N(Cc1cc(F)ccc1F)C[C@@H](C)[C@H](OC)CN(C)C2=O,x,x,x,-1,x,x
CC(=O)c1ccc(NC(=O)c2ccc3nc(C)sc3c2)cc1,1,2,4,-28,1,7
COc1ccc(C(c2c(NC(=O)c3ccco3)sc(C)c2C)N2CCOCC2)cc1 (stereo not drawn),-4,4,8,55*,0,-6
O=C(OCC(=O)N1N=C(c2ccc(Cl)cc2)CC1c1ccco1)c1cncc(Br)c1 (stereo not drawn),1,-4,-5,41*,2,4
COC(=O)c1ccc(NC(=S)N2CCN(Cc3ccccc3OC)CC2)cc1,x,0,6,1,-2,-6
Cc1ccc(N2C(=O)N(CC(=O)Nc3ccc(C)cc3[N+](=O)[O-])C(=O)C2C)cc1 (stereo not drawn),9,-3,-4,3,-3,5
C[C@H](CO)N1C[C@H](C)[C@@H](CN(C)S(=O)(=O)c2ccc(Cl)cc2)Oc2c(NS(=O)(=O)c3ccc(Cl)cc3)cccc2C1=O,x,x,x,-2,x,x
CC(=O)c1ccc(NC(=O)COC(=O)c2ccccc2Sc2ccccc2C#N)cc1,-3,-2,-3,-1,-3,-4
CC(C)(C)c1cc(CN2CCC(O)CC2)cc(C(C)(C)C)c1O,-3,8,3,x,-1,-6
CCN1c2ccccc2N(C)C1(C)c1ccccc1 (stereo not drawn),63*,x,x,x,x,x
COc1ccc(NC(=O)Nc2cccc3c2O[C@@H](CN(C)Cc2ccc(C(F)(F)F)cc2)[C@@H](C)CN([C@@H](C)CO)C3=O)cc1,x,x,x,-1,x,x
Cc1cccc(-n2c(C)nc3cc(C(=O)NCCN4CCOCC4)ccc32)c1,4,3,6,89*,0,2
CCCCn1nnnc1C(CCSC)N1CCN(C/C=C/c2ccccc2)CC1 (stereo not drawn),x,0,-5,-1,2,-5
O=c1c2ccccc2nc2n1C(CSCc1ccc(Cl)cc1Cl)CS2 (stereo not drawn),3,22*,8,x,2,3
Cc1cc(C)cc(C(=O)NCCn2cc(SCC(=O)N3CCOCC3)c3ccccc32)c1,x,38*,2,-1,2,-21
O=C(N/N=C\c1cc2c(cc1[N+](=O)[O-])OCO2)c1cccs1,1,-6,-2,3,-1,4
COc1ccccc1CN1[C@H](CO)[C@H]2c3ccccc3N(C(=O)c3ccncc3)C[C@H]21,x,x,x,2,x,x
COC(=O)c1cnc(N)s1,-8,23*,5,0,3,7
NCCN1CCN(CC(=O)N2c3ccccc3C(=O)Nc3cccnc32)CC1,x,9,-3,-25,5,-16
